Laboratory results as given in ChEMBL document CHEMBL4400518, “Synthesis, antimicrobial and cytotoxic activities, and molecular docking studies of N-arylsulfonylindoles containing an aminoguanidine, a semicarbazide, and a thiosemicarbazide moiety” (Eur J Med Chem, 2019).
≈ marks a conversion by molar mass, not a printed value.

Columns and labels:
Format in all cases: functional
[1] = tested on: Escherichia coli; assay: Antibacterial activity against Escherichia coli CMCC 44568 measured after 24 hrs by ELISA; conditions: CMCC 44568, 24 h
Procedure, shortened: (§1)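 Broth microdilution MIC. Mid-log bacteria in MHB or TSB diluted 1000-fold, inoculated at 10^5 CFU/mL. Compounds added from DMSO stocks; final DMSO at most 0.05%. Incubation 24 h at 37 °C. Growth read as absorbance at 630 nm. MIC taken as the lowest concentration giving complete growth inhibition. Three independent experiments.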

[2] = tested on: Pseudomonas aeruginosa; assay: Antibacterial activity against Pseudomonas aeruginosa CMCC 10104 measured after 24 hrs by ELISA; conditions: CMCC 10104, 24 h; procedure, shortened: as §1
[3] = tested on: Pseudomonas aeruginosa; assay: Antibacterial activity against Pseudomonas aeruginosa CMCC 27853 measured after 24 hrs by ELISA; conditions: CMCC 27853, 24 h; procedure, shortened: as §1
[4] = tested on: Enterococcus faecalis; assay: Antibacterial activity against Enterococcus faecalis CMCC 29212 measured after 24 hrs by ELISA; conditions: CMCC 29212, 24 h; procedure, shortened: as §1
[5] = tested on: Bacillus subtilis; assay: Antibacterial activity against Bacillus subtilis CMCC 63501 measured after 24 hrs by ELISA; conditions: CMCC 63501, 24 h; procedure, shortened: as §1
[6] = tested on: Escherichia coli; assay: Antibacterial activity against Escherichia coli CMCC 25922 measured after 24 hrs by ELISA; conditions: CMCC 25922, 24 h; procedure, shortened: as §1
[7] = tested on: Streptococcus pyogenes; assay: Antibacterial activity against Streptococcus pyogenes CMCC 32067 measured after 24 hrs by ELISA; conditions: CMCC 32067, 24 h; procedure, shortened: as §1
[8] = tested on: Streptococcus pneumoniae; assay: Antibacterial activity against Streptococcus pneumoniae CMCC 31968 measured after 24 hrs by ELISA; conditions: CMCC 31968, 24 h
[9] = tested on: Staphylococcus aureus; assay: Antibacterial activity against Staphylococcus aureus CMCC(B) 26003 measured after 24 hrs by ELISA; conditions: CMCC(B) 26003, 24 h; procedure, shortened: as §1
[10] = tested on: Staphylococcus aureus; assay: Antibacterial activity against Staphylococcus aureus CMCC 25923 measured after 24 hrs by ELISA; conditions: CMCC 25923, 24 h; procedure, shortened: as §1

| Structure (SMILES) | MIC [1] | MIC [2] | MIC [3] | MIC [4] | MIC [5] | MIC [6] | MIC [7] | MIC [8] | MIC [9] | MIC [10] |
| --- | --- | --- | --- | --- | --- | --- | --- | --- | --- | --- |
| CC/C(=N/NC(N)=S)c1cn(S(=O)(=O)c2ccc(C)cc2)c2ccccc12 | > 320 µM | > 320 µM | > 320 µM | > 320 µM | > 320 µM | > 320 µM | > 320 µM | > 320 µM | 320 µM (≈ 128 µg/mL) | 320 µM (≈ 128 µg/mL) |
| C/C(=N/NC(=N)N)c1cn(S(=O)(=O)c2ccccc2)c2ccc(Br)cc12 | 9.24 µM (≈ 4.01 µg/mL) | > 296 µM | > 296 µM | 9.24 µM (≈ 4.01 µg/mL) | 9.24 µM (≈ 4.01 µg/mL) | 18.5 µM (≈ 8.03 µg/mL) | 296 µM (≈ 128 µg/mL) | 4.62 µM (≈ 2.01 µg/mL) | 4.62 µM (≈ 2.01 µg/mL) | 4.62 µM (≈ 2.01 µg/mL) |
| NC(=S)N/N=C\c1cn(S(=O)(=O)c2ccccc2)c2ccccc12 | > 358 µM | > 358 µM | 358 µM (≈ 128 µg/mL) | > 358 µM | > 358 µM | > 358 µM | > 358 µM | > 358 µM | 179 µM (≈ 64.1 µg/mL) | > 358 µM |
| CC/C(=N/NC(N)=S)c1cn(S(=O)(=O)c2ccccc2)c2ccccc12 | 332 µM (≈ 128 µg/mL) | > 332 µM | 332 µM (≈ 128 µg/mL) | 166 µM (≈ 64.1 µg/mL) | 82.9 µM (≈ 32 µg/mL) | 332 µM (≈ 128 µg/mL) | > 332 µM | > 332 µM | 64 µM (≈ 24.7 µg/mL) | 332 µM (≈ 128 µg/mL) |
| CC/C(=N/NC(N)=O)c1cn(S(=O)(=O)c2ccccc2)c2ccccc12 | > 346 µM | > 346 µM | > 346 µM | > 346 µM | > 346 µM | > 346 µM | > 346 µM | > 346 µM | > 346 µM | 346 µM (≈ 128 µg/mL) |
| C/C(=N/NC(N)=O)c1cn(S(=O)(=O)c2ccccc2)c2ccccc12 | > 360 µM | > 360 µM | > 360 µM | > 360 µM | 89.9 µM (≈ 32 µg/mL) | > 360 µM | > 360 µM | > 360 µM | 360 µM (≈ 128 µg/mL) | > 360 µM |
| N=C(N)N/N=C\c1cn(S(=O)(=O)c2ccccc2)c2ccccc12 | 23.5 µM (≈ 8.01 µg/mL) | 23.5 µM (≈ 8.01 µg/mL) | 46.9 µM (≈ 16 µg/mL) | 46.9 µM (≈ 16 µg/mL) | 11.7 µM (≈ 4 µg/mL) | > 375 µM | > 375 µM | 46.9 µM (≈ 16 µg/mL) | 5.87 µM (≈ 2 µg/mL) | 11.7 µM (≈ 4 µg/mL) |
| C/C(=N/NC(N)=S)c1cn(S(=O)(=O)c2ccccc2)c2ccc(Br)cc12 | > 284 µM | > 284 µM | > 284 µM | > 284 µM | 284 µM (≈ 128 µg/mL) | > 284 µM | > 284 µM | > 284 µM | 284 µM (≈ 128 µg/mL) | > 284 µM |
| NC(=O)N/N=C\c1cn(S(=O)(=O)c2ccccc2)c2ccc(Br)cc12 | > 305 µM | > 305 µM | > 305 µM | > 305 µM | 19.1 µM (≈ 8.03 µg/mL) | > 305 µM | > 305 µM | > 305 µM | 38.1 µM (≈ 16.1 µg/mL) | 305 µM (≈ 128 µg/mL) |
| C/C(=N/NC(N)=O)c1cn(S(=O)(=O)c2ccccc2)c2ccc(Br)cc12 | > 295 µM | > 295 µM | > 295 µM | 36.9 µM (≈ 16 µg/mL) | 295 µM (≈ 128 µg/mL) | > 295 µM | > 295 µM | > 295 µM | 295 µM (≈ 128 µg/mL) | 295 µM (≈ 128 µg/mL) |
| Cc1ccc(S(=O)(=O)n2cc(/C=N\NC(N)=O)c3ccccc32)cc1 | 360 µM (≈ 128 µg/mL) | > 360 µM | 360 µM (≈ 128 µg/mL) | > 360 µM | 44.9 µM (≈ 16 µg/mL) | 360 µM (≈ 128 µg/mL) | > 360 µM | > 360 µM | 44.9 µM (≈ 16 µg/mL) | 180 µM (≈ 64.1 µg/mL) |
| CC/C(=N/NC(=N)N)c1cn(S(=O)(=O)c2ccccc2)c2ccc(Br)cc12 | 4.47 µM (≈ 2 µg/mL) | > 286 µM | > 286 µM | 8.95 µM (≈ 4.01 µg/mL) | 4.47 µM (≈ 2 µg/mL) | 17.9 µM (≈ 8.03 µg/mL) | > 286 µM | 1.12 µM (≈ 0.502 µg/mL) | 4.47 µM (≈ 2 µg/mL) | 4.47 µM (≈ 2 µg/mL) |
| CC/C(=N/NC(N)=S)c1cn(S(=O)(=O)c2ccccc2)c2ccc(Br)cc12 | > 276 µM | > 276 µM | 276 µM (≈ 128 µg/mL) | > 276 µM | 69 µM (≈ 32.1 µg/mL) | > 276 µM | > 276 µM | > 276 µM | 276 µM (≈ 128 µg/mL) | > 276 µM |
| CC/C(=N/NC(N)=O)c1cn(S(=O)(=O)c2ccccc2)c2ccc(Br)cc12 | > 286 µM | > 286 µM | > 286 µM | > 286 µM | > 286 µM | > 286 µM | > 286 µM | > 286 µM | > 286 µM | > 286 µM |
| C/C(=N/NC(N)=S)c1cn(S(=O)(=O)c2ccc(C)cc2)c2ccc(Br)cc12 | > 276 µM | > 276 µM | > 276 µM | > 276 µM | > 276 µM | > 276 µM | > 276 µM | > 276 µM | 276 µM (≈ 128 µg/mL) | 276 µM (≈ 128 µg/mL) |
